Measurements as given in ChEMBL document CHEMBL1122309 (J Med Chem, 1983).

Tests used:
[1] = molecular target: T1, Cholesterol side-chain cleavage enzyme, mitochondrial (Bos taurus, UniProt P00189); assay: (§1) Inhibition of bovine cholesterol side-chain cleavage desmolase, cytochrome P450 11A1; parameters: concentration or dose not given beside the values; conditions: cattle
T1 sequence (P00189 whole entry): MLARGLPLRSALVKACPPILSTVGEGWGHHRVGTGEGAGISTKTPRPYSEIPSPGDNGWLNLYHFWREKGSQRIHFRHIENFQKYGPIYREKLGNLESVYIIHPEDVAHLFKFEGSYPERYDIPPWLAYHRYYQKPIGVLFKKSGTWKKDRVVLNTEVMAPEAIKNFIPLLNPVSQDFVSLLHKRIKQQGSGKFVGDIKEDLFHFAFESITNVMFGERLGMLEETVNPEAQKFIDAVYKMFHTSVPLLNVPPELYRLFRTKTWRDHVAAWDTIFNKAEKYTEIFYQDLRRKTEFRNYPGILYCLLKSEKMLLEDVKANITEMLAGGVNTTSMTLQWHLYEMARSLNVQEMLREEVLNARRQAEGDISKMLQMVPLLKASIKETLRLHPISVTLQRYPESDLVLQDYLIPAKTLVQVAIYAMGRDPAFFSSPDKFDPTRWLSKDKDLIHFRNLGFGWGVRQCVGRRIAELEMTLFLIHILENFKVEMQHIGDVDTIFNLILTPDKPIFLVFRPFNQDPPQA
Procedure, shortened: (§2)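 Enzyme source was the mitochondrial fraction of bovine adrenal cortex, stored at -70 °C. Substrate [14C]cholesterol; [14C]isocaproic acid released was measured. Inhibitors were added in 10 μL ethanol (ethanol alone in controls) to a 1.0 mL assay and preincubated 5 min at 30 °C. The reaction was started with 1 mg mitochondrial protein and sampled at 2, 4 and 6 min. Result given as % of control rate; apparent Ki from Lineweaver-Burk plots.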

[2] = molecular target: T2, Aromatase (Homo sapiens, UniProt P11511); assay: Inhibition of human placental aromatase Cytochrome P450 19A1; none
T2 sequence (P11511 whole entry): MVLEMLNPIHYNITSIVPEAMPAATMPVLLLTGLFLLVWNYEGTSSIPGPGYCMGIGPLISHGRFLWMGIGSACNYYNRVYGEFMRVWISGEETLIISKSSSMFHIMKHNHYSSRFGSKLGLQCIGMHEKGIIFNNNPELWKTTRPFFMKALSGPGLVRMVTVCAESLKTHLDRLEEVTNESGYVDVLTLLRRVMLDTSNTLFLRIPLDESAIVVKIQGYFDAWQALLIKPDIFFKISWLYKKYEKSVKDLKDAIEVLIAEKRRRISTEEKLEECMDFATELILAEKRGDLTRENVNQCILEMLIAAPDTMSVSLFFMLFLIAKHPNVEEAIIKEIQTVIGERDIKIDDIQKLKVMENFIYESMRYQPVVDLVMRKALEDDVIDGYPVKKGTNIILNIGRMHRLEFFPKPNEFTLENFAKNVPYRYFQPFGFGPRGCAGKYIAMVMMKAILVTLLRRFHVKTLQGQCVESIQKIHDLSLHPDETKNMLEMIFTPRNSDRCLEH

[3] = molecular target: T1, Cholesterol side-chain cleavage enzyme, mitochondrial; assay: Inhibition of bovine cholesterol side-chain cleavage desmolase, cytochrome P450 11A1; none; conditions: cattle; procedure, shortened: as §2
[4] = molecular target: T1, Cholesterol side-chain cleavage enzyme, mitochondrial; assay: as §1; conditions: cattle; procedure, shortened: as §2

CCC1(c2ccc([N+](=O)[O-])cc2)CCC(=O)NC1=O (stereo not drawn) [4-NITROGLUTETHIMIDE]
Inhibition [1]: 20%

CCC1(c2ccc(O)c([N+](=O)[O-])c2)CCC(=O)NC1=O (stereo not drawn)
Inhibition [2]: Not Active | Inhibition [3]: Not Active

CCC1(c2ccc(NC(C)=O)cc2)CCC(=O)NC1=O (stereo not drawn)
Inhibition [2]: Not Active | Inhibition [3]: Not Active

CCC1(c2ccc(N)cc2)CCC(=O)N(N)C1=O (stereo not drawn)
Inhibition [1]: 50%

CCC1(c2ccc(O)cc2)CCC(=O)NC1=O (stereo not drawn) [P-HYDROXYGLUTETHIMIDE]
Inhibition [2]: Not Active | Inhibition [3]: Not Active

CCC1(c2ccccc2)CCC(=O)NC1=O (stereo not drawn) [GLUTETHIMIDE]
Inhibition [2]: Not Active | Inhibition [3]: Not Active

CCC1(c2ccc(NC=O)cc2)CCC(=O)NC1=O (stereo not drawn)
Inhibition [1]: 12%

CCC1(c2ccc(N)cc2)CCC(=O)NC1=O (stereo not drawn) [AMINOGLUTETHIMIDE]
Inhibition [1]: 85%

CCC1(c2cccc(N)c2)CCC(=O)NC1=O (stereo not drawn)
Inhibition [4]: 13%

CCC1(c2ccc(N)c(O)c2)CCC(=O)NC1=O (stereo not drawn)
Inhibition [2]: Not Active | Inhibition [3]: Not Active

CCC1(c2ccc(N)cc2)CC(N)C(=O)NC1=O (stereo not drawn)
Inhibition [1]: 45%

CCC1(c2ccc(O)c(N)c2)CCC(=O)NC1=O (stereo not drawn)
Inhibition [2]: Not Active | Inhibition [1]: 35%
